Columns and labels:
L1210 [1] = test: Antitumor activity in the mice with intraperitoneal implanted L1210 lymphoid leukemia at the dose of 75 mg/kg/day x 5 was determined as mean survival of treated group compared to untreated; 28.5/9.5; assay type: functional, Mus musculus
L1210 [2] = test: Antitumor activity in the mice with intraperitoneal implanted L1210 lymphoid leukemia at the dose of 25 mg/kg/day x 5 was determined as mean survival of treated group compared to untreated; 18/9.5; assay type: functional, Mus musculus
Procedure, shortened: (§1)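 C3D2F1/J female mice (C3H/HeJ female × DBA/2J male), groups of six to eight, average weight 25 g. Inoculated ip with 1 × 10^6 L1210 ascites cells taken from DBA/2Ha donor mice bearing 3-5 day old tumors. Compounds were dissolved in 0.154 N NaOH, neutralized with 0.154 N HCl (final 0.9% NaCl), and given ip daily for 5 days from 24 h post-implant. Median survival T/C; ILS = (T/C − 1) × 100; 30-day survivors counted.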

L1210 [3] = test: Antitumor activity in the mice with intraperitoneal implanted L1210 lymphoid leukemia at the dose of 50 mg/kg/day x 5 was determined as mean survival of treated group compared to untreated; 20.5/8.5; assay type: functional, Mus musculus
L1210 [4] = test: Antitumor activity in the mice with intraperitoneal implanted L1210 lymphoid leukemia at the dose 100 mg/kg/day x 5 was determined as percentage increase in the life span as compared with control tumor bearers; assay type: functional; conditions: Mus musculus, L1210, ip
Procedure, shortened: (§2)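 Female C3D2F1/J mice (C3H/HeJ × DBA/2J), groups of six to eight, average weight 25 g. Each mouse got 1 × 10^6 L1210 ascites cells ip, taken from DBA/2Ha donor mice bearing 3-5 day tumors. Compound was dissolved in 0.154 N NaOH and neutralized with 0.154 N HCl (final 0.9% NaCl). Dosed ip daily ×5, starting 24 h after implant. Recorded body weight change on day 8, survival range, median survival and 30-day survivors. ILS = (T/C − 1) × 100.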

L1210 [5] = test: Antitumor activity in mice with intraperitoneal implanted L1210 lymphoid leukemia at the dose 75 mg/kg/day x 5 was determined as weight change (g/mouse) on 8th day; assay type: functional
Procedure, shortened: (§3)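 C3D2F1/J female mice (C3H/HeJ × DBA/2J), groups of six to eight, average 25 g, inoculated ip with 1 × 10^6 L1210 ascites cells taken from DBA/2Ha donor mice carrying 3-5 day tumors. Compound dissolved in 0.154 N NaOH, then neutralized with 0.154 N HCl to give 0.9% NaCl. Given ip daily for 5 consecutive days starting 24 h after implantation. Body weight change per mouse recorded on day 8.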

L1210 [6] = test: In Vitro evaluation for the antiproliferative activity by observing the growth inhibition of L1210 lymphoid leukemia cells in culture at 72 hour; assay type: functional, Mus musculus
Procedure, shortened: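 Growth of L1210 lymphoid leukemia cells in culture measured by Trypan blue exclusion of viable cells after 72 h of drug exposure. ED50 is the concentration giving 50% growth inhibition. In some runs the compound was first preincubated in medium at 37 °C for 24 or 48 h before the assay.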

L1210 [7] = test: Antitumor activity in mice with intraperitoneal implanted L1210 lymphoid leukemia at the dose 100 mg/kg/day x 5 was determined as weight change (g/mouse) on 8th day; assay type: functional; procedure, shortened: as §3
L1210 [8] = test: Antitumor activity in mice with intraperitoneal implanted L1210 lymphoid leukemia at the dose 25 mg/kg/day x 5 was determined as weight change (g/mouse) on 8th day; assay type: functional; procedure, shortened: as §3
L1210 [9] = test: Antitumor activity in mice with intraperitoneal implanted L1210 lymphoid leukemia at the dose 50 mg/kg/day x 5 was determined as weight change (g/mouse) on 8th day; assay type: functional; procedure, shortened: as §3
L1210 [10] = test: Antitumor activity in the mice with intraperitoneal implanted L1210 lymphoid leukemia at the dose 100 mg/kg/day x 5 was determined and number of animals survived on 30 th day were reported; 0/6; assay type: functional, Mus musculus; procedure, shortened: as §2
L1210 [11] = test: Antitumor activity in the mice with intraperitoneal implanted L1210 lymphoid leukemia at the dose 18.7 and 26.6 mg/kg/day x 5 was determined and number of animals survived on 30 th day were reported; 0/8; assay type: functional, Mus musculus; procedure, shortened: as §2
L1210 [12] = test: Antitumor activity in the mice with intraperitoneal implanted L1210 lymphoid leukemia at the dose 25 mg/kg/day x 5 was determined and number of animals survived on 30 th day were reported; 0/8; assay type: functional, Mus musculus; procedure, shortened: as §2
L1210 [13] = test: Antitumor activity in the mice with intraperitoneal implanted L1210 lymphoid leukemia at the dose 50 mg/kg/day x 5 was determined as Survival time in days; Range is 14-23 days; assay type: functional, Mus musculus; procedure, shortened: as §2
L1210 [14] = test: Antitumor activity in the mice with intraperitoneal implanted L1210 lymphoid leukemia at the dose 50 mg/kg/day x 5 was determined and number of animals survived on 30 th day were reported; 0/8; assay type: functional, Mus musculus; procedure, shortened: as §2
L1210 [15] = test: Antitumor activity in the mice with intraperitoneal implanted L1210 lymphoid leukemia at the dose 75 mg/kg/day x 5 was determined and number of animals survived on 30 th day were reported; 3/8; assay type: functional, Mus musculus; procedure, shortened: as §1
L1210 [16] = test: Antitumor activity in the mice with intraperitoneal implanted L1210 lymphoid leukemia at the dose 50 mg/kg/day x 5 was determined as percentage increase in the life span as compared with control tumor bearers; assay type: functional; conditions: Mus musculus, L1210, ip; procedure, shortened: as §1
L1210 [17] = test: Antitumor activity in the mice with intraperitoneal implanted L1210 lymphoid leukemia at the dose 75 mg/kg/day x 5 was determined as percentage increase in the life span as compared with control tumor bearers; assay type: functional; conditions: Mus musculus, L1210, ip; procedure, shortened: as §1
L1210 [18] = test: Antitumor activity in the mice with intraperitoneal implanted L1210 lymphoid leukemia at the dose 9.2 and 13.2 mg/kg/day x 5 was determined as percentage increase in the life span as compared with control tumor bearers; assay type: functional, Mus musculus; procedure, shortened: as §1
L1210 [19] = test: Antitumor activity in the mice with intraperitoneal implanted L1210 lymphoid leukemia at the dose 100 mg/kg/day x 5 was determined as Survival time in days; Range is 10-16 days; assay type: functional, Mus musculus; procedure, shortened: as §2
L1210 [20] = test: Antitumor activity in the mice with intraperitoneal implanted L1210 lymphoid leukemia at the dose 75 mg/kg/day x 5 was determined as Survival time in days; Range is 18-37 days; assay type: functional, Mus musculus; procedure, shortened: as §1
L1210 [21] = test: Antitumor activity in the mice with intraperitoneal implanted L1210 lymphoid leukemia at the dose 9.2 and 13.2 mg/kg/day x 5 was determined as Survival time in days; Range is 13-24 days; assay type: functional, Mus musculus; procedure, shortened: as §1
L1210 [22] = test: Antitumor activity in the mice with intraperitoneal implanted L1210 lymphoid leukemia at the dose 25 mg/kg/day x 5 was determined as Survival time in days; Range is 14-27 days; assay type: functional, Mus musculus; procedure, shortened: as §2
L1210 [23] = test: Antitumor activity in the mice with intraperitoneal implanted L1210 lymphoid leukemia at the dose 18.7 and 26.6 mg/kg/day x 5 was determined as percentage increase in the life span as compared with control tumor bearers; assay type: functional, Mus musculus; procedure, shortened: as §2
L1210 [24] = test: Antitumor activity in the mice with intraperitoneal implanted L1210 lymphoid leukemia at the dose 25 mg/kg/day x 5 was determined as percentage increase in the life span as compared with control tumor bearers; assay type: functional; conditions: Mus musculus, L1210, ip; procedure, shortened: as §2
L1210 [25] = test: Antitumor activity in the mice with intraperitoneal implanted L1210 lymphoid leukemia at the dose 9.2 and 13.2 mg/kg/day x 5 was determined and number of animals survived on 30 th day were reported; 0/6; assay type: functional, Mus musculus; procedure, shortened: as §1
L1210 [26] = test: Antitumor activity in the mice with intraperitoneal implanted L1210 lymphoid leukemia at the dose of 100 mg/kg/day x 5 was determined as median survival of treated group compared to untreated; 16/11

## C[C@]12CCC(=O)C=C1CC[C@@H]1[C@@H]2CC[C@@]2(C)[C@H]1CC[C@]2(O)C(=O)COP(=O)(O)OC[C@H]1O[C@@H](n2ccc(N)nc2=O)[C@@H](O)[C@@H]1O
L1210 [1]
  T/C: 28.5
L1210 [2]
  T/C: 18
L1210 [3]
  T/C: 20.5
L1210 [4]
  ILS at 100 mg/kg/day: 46%
L1210 [5]
  Weight change: 0.46 g mouse-1
L1210 [6]
  ED 50: 80 nM
L1210 [7]
  Weight change: -3.82 g mouse-1
L1210 [8]
  Weight change: 1.55 g mouse-1
L1210 [9]
  Weight change: -2.5 g mouse-1
L1210 [10]
  Survivors: 0
L1210 [11]
  Survivors: 0
L1210 [12]
  Survivors: 0
L1210 [13]
  Survival time: 14 days
L1210 [14]
  Survivors: 0
L1210 [15]
  Survivors: 3
L1210 [16]
  ILS at 50 mg/kg/day: 141%
L1210 [17]
  ILS at 75 mg/kg/day: 200%
L1210 [18]
  ILS: 59%
L1210 [19]
  Survival time: 10 days
L1210 [20]
  Survival time: 18 days
L1210 [21]
  Survival time: 13 days
L1210 [22]
  Survival time: 14 days
L1210 [23]
  ILS: 77%
L1210 [24]
  ILS at 25 mg/kg/day: 90%
L1210 [25]
  Survivors: 0
L1210 [26]
  T/C: 16

From ChEMBL document CHEMBL1121364, “Nucleoside conjugates as potential antitumor agents. 3. Synthesis and antitumor activity of 1-(beta-D-arabinofuranosyl)cytosine conjugates of corticosteroids” (1980)
